This note sets out measurements from ChEMBL document CHEMBL2046390, “Carnosine analogues containing NO-donor substructures: synthesis, physico-chemical characterization and preliminary pharmacological profile” (Eur J Med Chem, 2012).

In data set [1] the test system is Rattus norvegicus. Description: Protection against hypoxia-induced brain damage in Wistar rat ischemia-reperfusion injury model assessed as reduction of cerebral infarct volume at 500 mg/kg, iv administered at beginning of reperfusion and again after 6 hrs measured 24 hrs after reperfusion. Details: dose 500 mg/kg. The class given is functional, organism-based. The method in brief: (§1)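 Male Wistar rats, 210–230 g, anaesthetised with Zoletil and kept at 37 °C, underwent 30 min carotid occlusion then 24 h reperfusion; n = 5 per group. Compounds in 5% DMSO given i.v. at reperfusion onset and again after 6 h. Infarct volume from 2-mm coronal brain slices stained with 2% TTC, 37 °C, 30 min. Serum TNF-α by ELISA (pg/mL); means ± SEM.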

The test system of data set [2] is Rattus norvegicus. Description: Reduction of ischemia-reperfusion-induced TNFalpha level increase in Wistar rat serum at 500 mg/kg, iv by ELISA. The class given is functional, organism-based. Details: dose 500 mg/kg. The method in brief: as §1
The test system of data set [3] is Serum. Description: Metabolic stability of the compound in human serum at 0.5 mM after 3 hrs by RP-HPLC analysis. The class given is ADME, cell-free. Conditions: 500 µM. In outline:
(§2)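 A 10 mM aqueous stock was added to human serum preheated to 37 °C, giving 0.5 mM final, then incubated at 37 ± 0.5 °C. Aliquots were deproteinized with acetonitrile/0.1% TFA, centrifuged, filtered and analysed by RP-HPLC on C18 with diode-array detection, using methanol/20 mM sodium acetate pH 4.5–5 mM SDS mobile phase.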

Data set [4] is described as follows: Binding affinity to Cu2+ assessed as formation of compound-cu2+ complex formation by pH-metric technique. The class given is physicochemical. In outline: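 Compound and CuCl2, equimolar at 1 mM in water, acidified to pH 1.8 with 0.5 N HCl, then titrated with 0.5 N KOH to pH 12.2. Run under nitrogen at 25.0 ± 0.1 °C, ionic strength 0.15 M KCl, at least three titrations. Formation constants fitted from pH-metric data.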

Data set [5] can be described thus: Lipophilicity, log D of the compound at pH 7.4 by shake-flask method. Conditions: buffer. The class given is physicochemical. The method in brief: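 Shake-flask partition between n-octanol and phosphate buffer pH 7.4 (ionic strength 0.15 M KCl), phases presaturated 4 h. Compound about 0.1 mM in the aqueous phase; shaken about 20 min, centrifuged, aqueous concentration read by UV at 230 nm. At least 6 determinations per compound.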

The nature of data set [6]: Antioxidant activity against CuSO4-induced LDL oxidation assessed as delta-lag time at 100 uM by spectrophotometric analysis. The class given is functional. In outline: (§3)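 Human LDL isolated by ultracentrifugation (density 1.019-1.063 g/mL), EDTA removed by desalting, diluted in 10 mM phosphate buffer pH 7.4 to 50 μg protein/mL; compound 100 μM final. Oxidation started with 2.5 μM CuSO4 at 37 °C; conjugated dienes followed at 234 nm. Lag phase versus control; propagation rate from ΔA234 over time using ε234 = 29500 M-1 cm-1.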

Data set [7] can be described thus: Antioxidant activity against CuSO4-induced LDL oxidation measured per mg of LDL product assessed as propagation rate of the oxidation at 100 uM by spectrophotometric analysis. The class given is functional. In outline:
as §3

A short description of data set [8]: Antioxidant activity assessed as (E)-4-hydroxy-trans-2,3-nonenal scavenging activity in phosphate buffer at pH 7.4 at 1 mM after 24 hrs by reverse-phase HPLC analysis relative to control. The class given is functional. The method in brief:
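HNE 50 μM incubated with compound 1 mM in 1 mM phosphate buffer pH 7.4 at 37 °C for up to 24 h. Remaining HNE measured directly by reverse-phase HPLC. Scavenging % = 100 − (HNE left with scavenger / HNE left in control × 100).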

For data set [9], the system named is Thoracic aorta. Description: Vasodilator activity in Wistar rat endothelium-denuded thoracic aorta assessed as inhibition of L-phenylephrine-induced contraction. The class given is functional, tissue-based. The method in brief:
(§4)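 Rat aortic strips equilibrated 90 min, then contracted with 1 μM L-phenylephrine. Cumulative concentration-response curves were run at the plateau, with isometric recording. EC50 is the concentration giving 50% relaxation, mean of at least 5 determinations. ODQ 1 μM was added 5 min before contraction in a separate series.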

For data set [10], the system named is Thoracic aorta. Description: Vasodilator activity in Wistar rat endothelium-denuded thoracic aorta assessed as inhibition of L-phenylephrine-induced contraction in presence of ODQ. The class given is functional, tissue-based. In outline:
as §4

Data set [11] deals with Rattus norvegicus. Description: Reduction of ischemia-reperfusion-induced TNFalpha level increase in Wistar rat serum at 1 g/kg, iv by ELISA. The class given is functional, organism-based. The method in brief: as §1
The subject of data set [12] is Rattus norvegicus. Description: Protection against hypoxia-induced brain damage in Wistar rat ischemia-reperfusion injury model assessed as reduction of cerebral infarct volume at 1 g/kg, iv administered at beginning of reperfusion and again after 6 hrs measured 24 hrs after reperfusion. The class given is functional, organism-based. The method in brief:
as §1

A short description of data set [13]: Half life in human serum at 0.5 mM by RP-HPLC analysis. The class given is ADME, cell-free. In outline: as §2
Data set [14] concerns Thoracic aorta. Description: Vasodilator activity in Wistar rat endothelium-denuded thoracic aorta assessed as inhibition of L-phenylephrine-induced contraction at 1 mM. The class given is functional. In outline: as §4

The source made the active and inactive calls. The calls are words filed in the database; no cut-off is given here.

Broadly, the logD is the decadic logarithm of the distribution of all forms, ionised or not, between an organic phase and buffer at a given pH. A lower logD goes with a more hydrophilic compound. The EC50 is the concentration that produces a half-maximal response. Take `NCCC(=O)N[C@@H](Cc1c[nH]cn1)C(=O)NC[C@H](CO[N+](=O)[O-])O[N+](=O)[O-]`: the result in data set [1] and in data set [2] was Active. In addition, in data set [3], the Stability result is listed as “Stable”. Further, the Activity entry in data set [4] is “Active”; in data set [7] it was 5.8 nmol/min; in data set [8] it was 77.6%; in data set [9] it was “Dose-dependent effect”. The log distribution coefficient (logD) in data set [5] is -2.19. For the same compound, the TIME in data set [6] came out at 1.47 h. Also, the EC50 in data set [9] is 70 µM. For the same compound, in [10], the result was inactive.
As to `NCCC(=O)N[C@@H](Cc1c[nH]cn1)C(=O)NCc1ccc(OCCCO[N+](=O)[O-])cc1`, the Stability result in data set [3] was “Stable”. The compound also showed a pH-dependent lipophilicity (logD) in data set [5] of -1.01. In addition, the TIME in data set [6] stood at 1.17 h. Further, the Activity in [7] was 6.3 nmol/min; in data set [8], 74.3%; in data set [9], “Dose-dependent effect”. Also, the concentration giving a half-maximal response (EC50) in data set [9] was 3 µM. Besides, in data set [10], the outcome was inactive.
Regarding `CCCOc1ccc(CNC(=O)[C@H](Cc2c[nH]cn2)NC(=O)CCN)cc1`, the Stability result in data set [3] was “Stable”. In [5], the logD was -1.15. Moreover, the TIME in data set [6] was 1.07 h. Besides, the Activity was 9.5 nmol/min in data set [7] and 73.3% in [8].
For the compound `NCCC(=O)N[C@@H](Cc1c[nH]cn1)C(=O)O`, the outcome in [11] was inactive. For the same compound, in data set [9], the Activity entry was “Dose-dependent effect”. Also, the outcome in data set [12] was Active.
In the case of `CCCNC(=O)[C@H](Cc1c[nH]cn1)NC(=O)CCN`, in data set [1], the outcome was Active. The result in data set [2] was inactive. Moreover, the Stability entry in [3] was “Stable”.
By half-life is commonly meant the time in which the quantity being followed falls by half. A high value points to slow loss. In [13], `NCCC(=O)N[C@@H](Cc1cnc[nH]1)C(=O)O` [CARNOSINE] displayed a half-life at 500 µM of 5 min.
On to `NCCC(=O)N[C@@H](Cc1c[nH]cn1)C(=O)NC[C@@H](CO[N+](=O)[O-])O[N+](=O)[O-]`, for which the Stability result in data set [3] is “Stable”. Moreover, the Activity entry in data set [4] is “Active”; in [7], 5.8 nmol/min; in [8], 67.2%; in data set [9], “Dose-dependent effect”. In [5], this compound gave a pH-dependent lipophilicity (logD) of -2.33. Further, the TIME in data set [6] was 1.25 h. In addition, the concentration giving a half-maximal response (EC50) in [9] worked out at 169 µM. The result in [10] was inactive.
One may read the inhibition as the drop in the measured response relative to a control, in per cent. As to `NCCC(=O)N[C@@H](Cc1c[nH]cn1)C(=O)NCCCO[N+](=O)[O-]`, the inhibition at 1000 µM in data set [14] turned out to be 46%. Besides, in [3], the Stability entry is reported as “Stable”. For the same compound, the Activity entry in data set [4] is “Active”; in data set [7], 3.9 nmol/min; in [8], 75.4%; in data set [9], “Dose-dependent effect”. In data set [5], this compound yielded a log distribution coefficient (logD) of -2.43. The TIME in data set [6] is 1.5 h. Further, in [10], the result was inactive.
